Here are results for 17 compounds from ChEMBL document CHEMBL4602607, “Hit-to-Lead Optimization of Benzoxazepinoindazoles As Human African Trypanosomiasis Therapeutics” (J Med Chem, 2020).

Data set [1] in a line: Intrinsic clearance in rat hepatocytes assessed per 10^6 cells by LC-MS/MS analysis. Format: ADME, cell-based, Hepatocyte. In short, it runs like this: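 Rat hepatocyte incubation, samples analysed by LC/MS/MS; intrinsic clearance reported in µL/min/1 million cells.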
Data set [2] can be described thus: Distribution coefficient, logD of compound. Format: physicochemical. The settings on record: octanol/water.
A short description of data set [3]: Half life in NMRI mouse at 10 mg/kg, ip measured up to 24 hrs by LC-MS/MS analysis. Format: ADME, organism-based. To be noted: in vivo.
Another data set is described as follows: in vivo. To be noted: NMRI, mouse, ip, 10 mg/kg.
Data set [4] can be described thus: Cmax in NMRI mouse at 10 mg/kg, ip measured up to 24 hrs by LC-MS/MS analysis. Format: ADME, organism-based. Set-up: dose 10 mg/kg, route intraperitoneal. To be noted: in vivo.
Data set [5] in a line: Intrinsic clearance in human liver microsomes assessed per mg protein by LC-MS/MS analysis. Format: ADME, Microsome. Background: Liver microsomes are a subcellular fraction often used to study metabolism.
Data set [6] is described as follows: Ratio of drug concentration in brain to blood in NMRI mouse at 10 mg/kg, ip measured at 4 hrs by LC-MS/MS analysis. Format: ADME, organism-based. To be noted: brain and blood, read-out: BBR.
Data set [7] in a line: Ratio of drug concentration in brain to blood in NMRI mouse at 10 mg/kg, ip measured at 0.5 hrs by LC-MS/MS analysis. To be noted: brain and blood, read-out: BBR. Format: ADME, organism-based.

In turn, `Nc1cc(-c2cc3c4c(n[nH]c4c2)Nc2ccccc2O3)ncn1` showed a hepatocyte CLint in data set [1] of 73 µL/min/10^6 cells. Also, the logD – broadly, the decadic logarithm of the distribution of all forms, ionised or not, between an organic phase and buffer at a given pH – in data set [2] is on record as 3.8.
As for `Nc1ccnc(-c2cc3c4c(n[nH]c4c2)Nc2ccccc2O3)n1`, the hepatocyte CLint in data set [1] came to 56 µL/min/10^6 cells. This compound registered a logD in data set [2] of 4.1.
For the compound `c1ccc2c(c1)Nc1n[nH]c3cccc(c13)O2`, the hepatocyte CLint in data set [1] was determined as 47 µL/min/10^6 cells. The logD in data set [2] (read-out: logD) is > 4.
Compound `Nc1nc(-c2cc3c4c(n[nH]c4c2)Nc2ccccc2O3)cc(N2CCCCC2)n1` registered a hepatocyte CLint in data set [1] of 25 µL/min/10^6 cells. In data set [2], the logD came out at 4.6.
Compound `Nc1cccc(-c2cc3c4c(n[nH]c4c2)Nc2ccccc2O3)n1` registered a hepatocyte CLint in data set [1] of 220 µL/min/10^6 cells. The compound also yielded a logD in data set [2] of 3.7.
In the same order, the values of `CNc1cc(-c2cc3c4c(n[nH]c4c2)Nc2ccccc2O3)nc(N)n1` are 45 µL/min/10^6 cells and > 4.2.
In turn, `CN1CCN(c2cc(-c3cc4c5c(n[nH]c5c3)Nc3ccccc3O4)nc(N)n2)CC1` showed a hepatocyte CLint in data set [1] of 16 µL/min/10^6 cells. The logD in data set [2] is reported as 3.4.
`CCOc1cc(-c2ccnc(N)n2)cc2[nH]nc(N)c12`: in data set [3], the t1/2 amounted to 53.6 min. Also, the Tmax – broadly, the time from dosing to the highest level – at 24 h in “in vivo” fell in the range of 15 to 300 min. The logD in data set [2] came to 1.7. Also, the Cmax – broadly, the maximum level reached in the sampled fluid or tissue – in data set [4] stood at 3603 ng/mL. In data set [5], this compound displayed a CLH of 25 µL/min. Moreover, the Kp at 4 h in data set [6] is 0.214. For the same compound, in data set [7], the Kp at 0.5 h was 0.155.
On to `Cn1nc2c3c(cc(-c4ccnc(N)n4)cc31)Oc1ccccc1N2`, for which the hepatocyte CLint in data set [1] stood at 12 µL/min/10^6 cells. In addition, the t1/2 in data set [3] was determined as 63.6 min. Besides, the Tmax at 24 h in “in vivo” is 15 to 300 min. Also, the logD in data set [2] is recorded as > 4.3. In data set [4], this compound showed a Cmax of 615 ng/mL. Moreover, the Kp at 4 h in data set [6] is 2.12. Besides, in data set [7], the Kp at 0.5 h worked out at 2.39.
For the compound `CC(C)Nc1cc(-c2cc3c4c(n[nH]c4c2)Nc2ccccc2O3)nc(N)n1`, the hepatocyte CLint in data set [1] turned out to be 32 µL/min/10^6 cells. Besides, in data set [2], the logD came to 4.9.
In data set [1], `CNc1nccc(-c2cc3c4c(n[nH]c4c2)Nc2ccccc2O3)n1` registered a hepatocyte CLint of 45 µL/min/10^6 cells. Further, the logD in data set [2] was found to be 3.8.
The like results for `CN(C)c1cc(-c2cc3c4c(n[nH]c4c2)Nc2ccccc2O3)nc(N)n1` were, in that order, 44 µL/min/10^6 cells and > 4.4.
In turn, `COCc1cc(-c2cc3c4c(n[nH]c4c2)Nc2ccccc2O3)nc(N)n1` displayed a hepatocyte CLint in data set [1] of 41.4 µL/min/10^6 cells.
As for `CCNc1cc(-c2cc3c4c(n[nH]c4c2)Nc2ccccc2O3)nc(N)n1`, the hepatocyte CLint in data set [1] came to 26 µL/min/10^6 cells.
On to `Nc1nccc(-c2cc3c4c(n[nH]c4c2)N[C@@H]2CCC[C@H]2O3)n1`, for which the hepatocyte CLint in data set [1] (read-out: CLH) came to 52 µL/min/1e6 cells. In addition, in data set [2] (read-out: logD), the logD came out at 2.8.
For the compound `c1ccc2c(c1)Nc1n[nH]c3cc(-c4ccncn4)cc(c13)O2`, the hepatocyte CLint in data set [1] came out at 68 µL/min/10^6 cells. The logD in data set [2] is listed as 3.5.
The compound `CN(C)c1nccc(-c2cc3c4c(n[nH]c4c2)Nc2ccccc2O3)n1` displayed a hepatocyte CLint in data set [1] of 29 µL/min/10^6 cells. In data set [2], the logD is > 3.9.
